Test results published in ChEMBL document CHEMBL1138351, “Small, potent, and selective diaryl phosphonate inhibitors for urokinase-type plasminogen activator with in vivo antimetastatic properties” (J Med Chem, 2007).

Legend:
Coagulation factor X = Coagulation factor X (Homo sapiens, UniProt P00742); test: Inhibition of factor 10a
Procedure, shortened: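 Human factor Xa (FX activated with Russell's viper venom) at about 5 mU was preincubated with inhibitor (0–250 µM final) for 15 min at 37 °C. […] IC50 came from a four-parameter logistic fit.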

[1] = Distribution coefficient, log D in octanol and phosphate buffer saline at pH 7.4; type: physicochemical; conditions: octanol/phosphate buffered saline
Procedure, shortened: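 A 10 mM DMSO stock was added to a 1:1 octanol/PBS pH 7.4 mixture. Measured in duplicate.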

[2] = Apparent solubility in phosphate buffered saline at pH 7.4 after 2 hrs; type: ADME
Procedure, shortened: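 Compounds were serially diluted from 10 mM DMSO stock into PBS pH 7.4 (2% DMSO final), giving 1–200 µM final at eight concentrations, in duplicate. Incubation was 2 h at 37 °C. Solubility was taken as the onset of increased absorbance at 620 nm.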

[3] = Chemical stability assessed as half life of hydrolysis at pH 4; type: physicochemical; conditions: buffer
[4] = Chemical stability assessed as half life of hydrolysis at pH 8.8; type: physicochemical; conditions: buffer
[5] = Antimetastatic activity against Brown Norwegian rat bearing BN472 tumor assessed as decrease in number of lung foci at 1 mg/kg, ip administered once daily after 4 days of tumor transplantation for 17 to 18 days relative to control; type: functional; parameters: scale not given: the % may be the effect or the level left; conditions: route intraperitoneal
Procedure, shortened: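 BN472 breast tumours implanted orthotopically in rats and left to grow three days. From day 4, compounds were given i.p. daily for 17–18 days at 0.1 or 1 mg/kg. Controls received vehicle i.p. only. Lung foci were counted and axillary lymph nodes weighed at the end of treatment. Groups were compared with control at an unadjusted significance level of P 0.05.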

Rattus norvegicus [6] = test: Toxicity in Brown Norwegian rat bearing BN472 tumor assessed as increase in lung weight at 0.1 mg/kg, ip administered once daily after 4 days of tumor transplantation for 17 to 18 days relative to control; type: organism-based; parameters: dose 0.1 mg/kg, route intraperitoneal; conditions: in vivo
Procedure, shortened: (§1)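 Orthotopic BN472 breast tumour model in rats. Daily i.p. dosing at 0.1 or 1 mg/kg started on day 4 and ran 17–18 days, with vehicle-only i.p. controls. Side effects were assessed from body weight and the weights of several organs, compared with controls.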

Rattus norvegicus [7] = test: Toxicity in Brown Norwegian rat bearing BN472 tumor assessed as increase in uterus weight at 0.1 mg/kg, ip administered once daily after 4 days of tumor transplantation for 17 to 18 days relative to control; type: organism-based; parameters: dose 0.1 mg/kg, route intraperitoneal; conditions: in vivo; procedure, shortened: as §1
Rattus norvegicus [8] = test: Toxicity in Brown Norwegian rat bearing BN472 tumor assessed as decrease in spleen weight at 1 mg/kg, ip administered once daily after 4 days of tumor transplantation for 17 to 18 days relative to control; type: organism-based; parameters: dose 1 mg/kg, route intraperitoneal; scale not given: the % may be the effect or the level left; conditions: in vivo; procedure, shortened: as §1
Rattus norvegicus [9] = test: Toxicity in Brown Norwegian rat bearing BN472 tumor assessed as decrease in adrenal weight at 0.1 mg/kg, ip administered once daily after 4 days of tumor transplantation for 17 to 18 days relative to control; type: organism-based; parameters: dose 0.1 mg/kg, route intraperitoneal; scale not given: the % may be the effect or the level left; conditions: in vivo; procedure, shortened: as §1
[10] = target: Urokinase-type plasminogen activator (Homo sapiens, UniProt P00749)

Sequence of Coagulation factor X (P00742 41-179 limits assumed): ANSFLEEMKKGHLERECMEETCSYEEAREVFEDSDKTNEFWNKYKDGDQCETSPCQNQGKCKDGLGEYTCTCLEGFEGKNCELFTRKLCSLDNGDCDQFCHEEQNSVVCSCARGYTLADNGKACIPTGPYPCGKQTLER
Sequence of Coagulation factor X (P00742 235-488 limits assumed): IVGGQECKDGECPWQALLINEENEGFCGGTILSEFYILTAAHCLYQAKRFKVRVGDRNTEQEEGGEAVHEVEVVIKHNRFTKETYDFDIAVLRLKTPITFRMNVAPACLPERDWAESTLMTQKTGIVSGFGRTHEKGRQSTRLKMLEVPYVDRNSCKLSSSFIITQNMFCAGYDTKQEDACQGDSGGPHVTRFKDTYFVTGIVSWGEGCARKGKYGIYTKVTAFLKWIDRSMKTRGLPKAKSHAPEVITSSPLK

In the case of COC(=O)NC(Cc1ccc(NC(=N)N)cc1)P(=O)(Oc1ccc(NC(C)=O)cc1)Oc1ccc(NC(C)=O)cc1 (stereo unspecified), the IC50 (Coagulation factor X) is reported as 30 µM, the logD [1] is reported as -0.08 and the solubility at 2 h [2] is reported as over 200 µM. The half-life [3] was over 336 h, the half-life [4] was 3 h and the Activity [5] was 70%. The Activity (Rattus norvegicus [6]) was 18%, the Activity (Rattus norvegicus [7]) was 16% and the Activity (Rattus norvegicus [8]) was 10%. It also gave an Activity (Rattus norvegicus [9]) of 5% and a Kapp [10] of 1e+06 M⁻¹ s⁻¹.
